Results: ChEMBL document CHEMBL1143268 (Bioorg Med Chem Lett, 2009)
pEC50: −log10 of the molar value. Values after ≈ are worked out from the molar mass of the structure shown.

Tests used:
[1] = Solubility in water; type: physicochemical
Vaccinia virus [2] = experiment: Antiviral activity against Vaccinia virus infected in human foreskin fibroblasts by plaque assay; type: functional, organism-based; details: Orthopoxvirus vaccinia
Intestine = experiment: (§1) Metabolic stability in rat intestinal homogenate; type: ADME, tissue-based; details: tissue homogenate
Liver = experiment: (§2) Metabolic stability in rat liver homogenate; type: ADME, tissue-based; details: tissue homogenate
Cowpox virus [3] = experiment: Antiviral activity against Cowpox virus infected in human foreskin fibroblasts by plaque assay; type: functional, organism-based
[4] = Permeability from apical to basolateral side in human Caco-2 cells after 21 days; type: ADME, cell-based; details: read-out: permeability
Outline: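 Caco-2 monolayers were used 21 days post-seeding. Basolateral aliquots were taken at set intervals and replaced with HEPES buffer pH 7.4. Monolayer integrity was checked by transepithelial resistance.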

[5] = as §2; type: ADME, tissue-based; details: liver homogenate
Caco-2 = experiment: Permeability from apical to basolateral side in human Caco-2 cells after 21 days relative to vidarabine; type: ADME, cell-based; details: caco-2, 504 h
Outline: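 Caco-2 monolayers were used 21 days post-seeding, with integrity checked by transepithelial resistance. Basolateral aliquots were taken at set intervals and replaced with HEPES buffer pH 7.4.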

Plasma = type: ADME, cell-free; details: rat
HFF = experiment: (§3) Cytotoxicity against HFF; type: cell-based; details: human, hff
Outline: (§4)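 Cytotoxicity scored visually in uninfected human foreskin fibroblasts, reported as the 50% inhibitory concentration.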

HeLa [6] = experiment: Cellular uptake in human HeLa cells after 45 mins; type: ADME, cell-based; details: 0.75 h
Outline: (§5)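 Direct uptake measured over 45 min and expressed as nmol/mg, in HeLa cells stably expressing hPEPT1 and in parental HeLa controls. Valacyclovir served as the positive control for hPEPT1 carrier-mediated uptake. Values are means ± SD of three experiments.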

HeLa [7] = experiment: Cellular uptake in human HeLa cells expressing human PEPT1 transporter after 45 mins; type: ADME, cell-based; details: 0.75 h; outline: as §5
[8] = Oral bioavailability in human; type: ADME, organism-based; details: in vivo
[9] = Cytotoxicity against HFF in presence of deoxy-coformycin; type: cell-based; details: human, HFF cells
Outline: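 Cytotoxicity was scored visually in uninfected HFF cells, with 1 μM deoxycoformycin present, and reported as the 50% inhibitory concentration.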

[10] = as §1; type: ADME, tissue-based, Intestine; details: intestinal homogenate
Cowpox virus [11] = experiment: Antiviral activity against Cowpox virus infected in HFF by plaque assay in presence of deoxy-coformycin; type: functional, organism-based
Vaccinia virus [12] = experiment: Antiviral activity against Vaccinia virus infected in HFF by plaque assay in presence of deoxy-coformycin; type: functional, organism-based; details: Orthopoxvirus vaccinia
[13] = as §3; type: cell-based; details: human, HFF cells; outline: as §4

CC(C)C[C@@H](N)C(=O)OC[C@H]1O[C@@H](n2cnc3c(N)ncnc32)[C@@H](O)[C@@H]1O
solubility [1]: > 10000 µg/mL
pEC50 (Vaccinia virus [2]): 5.52
t1/2 (Intestine): 2.4 min
t1/2 (Liver): 3.6 min
pEC50 (Cowpox virus [3]): 5.60

Nc1ncnc2c1ncn2[C@@H]1O[C@H](COC(=O)[C@@H](N)Cc2ccccc2)[C@@H](O)[C@@H]1O
Papp A→B [4]: 0.668 ×10⁻⁶ cm/s
solubility [1]: > 10000 µg/mL
pEC50 (Vaccinia virus [2]): 5.74
t1/2 (Intestine): 16.2 min
half-life [5]: 1.02 min
fold change (FC) (Caco-2): 8.05
pEC50 (Cowpox virus [3]): 5.46

CC[C@H](C)[C@@H](N)C(=O)OC[C@H]1O[C@@H](n2cnc3c(N)ncnc32)[C@@H](O)[C@@H]1O
t1/2 (Plasma): 96.6 min
solubility [1]: > 10000 µg/mL
pEC50 (Vaccinia virus [2]): 5.54
t1/2 (Intestine): 474 min
t1/2 (Liver): 18.6 min
pEC50 (Cowpox virus [3]): 5.46

CC(C)[C@@H](N)C(=O)OC[C@H]1O[C@@H](n2cnc3c(N)ncnc32)[C@@H](O)[C@@H]1O
Papp A→B [4]: 0.601 ×10⁻⁶ cm/s
t1/2 (Plasma): 615.6 min
solubility [1]: > 10000 µg/mL
pEC50 (Vaccinia virus [2]): 5.39
t1/2 (Intestine): Stable
t1/2 (Liver): 27.6 min
fold change (FC) (Caco-2): 7.2
pEC50 (Cowpox virus [3]): 5.10
CC50 (HFF): > 100 µM

Nc1ncnc2c1ncn2[C@@H]1O[C@H](COC(=O)[C@H](N)Cc2ccccc2)[C@@H](O)[C@@H]1O
solubility [1]: > 10000 µg/mL
pEC50 (Vaccinia virus [2]): 5.64
t1/2 (Intestine): 35.4 min
t1/2 (Liver): 6 min
pEC50 (Cowpox virus [3]): 5.40
CC50 (HFF): > 100 µM

CC(C)C[C@H](N)C(=O)OC[C@H]1O[C@@H](n2cnc3c(N)ncnc32)[C@@H](O)[C@@H]1O
solubility [1]: > 10000 µg/mL
pEC50 (Vaccinia virus [2]): 5.48
t1/2 (Intestine): 1.8 min
t1/2 (Liver): 3 min
pEC50 (Cowpox virus [3]): 5.52
CC50 (HFF): > 100 µM

Nc1ncnc2c1ncn2[C@@H]1O[C@H](COC(=O)[C@H](N)CC(=O)O)[C@@H](O)[C@@H]1O
solubility [1]: > 10000 µg/mL
pEC50 (Vaccinia virus [2]): 5.60
pEC50 (Cowpox virus [3]): 5.40
CC50 (HFF): > 100 µM

Nc1ncnc2c1ncn2[C@@H]1O[C@H](COC(=O)C[C@@H](N)C(=O)O)[C@@H](O)[C@@H]1O
solubility [1]: > 10000 µg/mL
pEC50 (Vaccinia virus [2]): 5.46
pEC50 (Cowpox virus [3]): 4.60
CC50 (HFF): > 100 µM

COC(=O)[C@H](NP(=O)(OC[C@H]1O[C@@H](n2cnc3c(N)ncnc32)[C@@H](O)[C@@H]1O)Oc1ccccc1)C(C)C (some centres not stated)
t1/2 (Plasma): 21 min
solubility [1]: > 10000 µg/mL
t1/2 (Intestine): 1099 min
t1/2 (Liver): 355 min

CC(C)[C@H](N)C(=O)OC[C@H]1O[C@@H](n2cnc3c(N)ncnc32)[C@@H](O)[C@@H]1O
Drug uptake (HeLa [6]): 3.9 nmol/mg
Drug uptake (HeLa [7]): 80.3 nmol/mg
t1/2 (Plasma): 7.8 min
solubility [1]: > 10000 µg/mL
pEC50 (Vaccinia virus [2]): 5.32
t1/2 (Intestine): 18 min
t1/2 (Liver): 1.8 min
pEC50 (Cowpox virus [3]): 5.40

CC[C@H](C)[C@H](N)C(=O)OC[C@H]1O[C@@H](n2cnc3c(N)ncnc32)[C@@H](O)[C@@H]1O
Papp A→B [4]: 1.03 ×10⁻⁶ cm/s
Drug uptake (HeLa [6]): 7.5 nmol/mg
Drug uptake (HeLa [7]): 202 nmol/mg
t1/2 (Plasma): 215 min
solubility [1]: > 10000 µg/mL
pEC50 (Vaccinia virus [2]): 5.35
t1/2 (Intestine): 34.8 min
t1/2 (Liver): 3.6 min
fold change (FC) (Caco-2): 12.4
pEC50 (Cowpox virus [3]): 5.60
CC50 (HFF): > 100 µM

COC(=O)[C@@H](NP(=O)(OC[C@H]1O[C@@H](n2cnc3c(N)ncnc32)[C@@H](O)[C@@H]1O)Oc1ccccc1)C(C)C (some centres not stated)
t1/2 (Plasma): 18 min
solubility [1]: > 10000 µg/mL
t1/2 (Intestine): Stable
t1/2 (Liver): Stable

Nc1ccn(C[C@@H](CO)OCP(=O)(O)O)c(=O)n1.O.O [CIDOFOVIR]
bioavailability [8]: 2%

CC(C)[C@H](N)C(=O)OCCOCn1cnc2c(=O)[nH]c(N)nc21 [VALACYCLOVIR]
Drug uptake (HeLa [6]): 11.6 nmol/mg
Drug uptake (HeLa [7]): 221 nmol/mg

Nc1ncnc2c1ncn2[C@@H]1O[C@H](CO)[C@@H](O)[C@@H]1O [VIDARABINE]
Papp A→B [4]: 0.083 ×10⁻⁶ cm/s
solubility [1]: 470 µg/mL (≈ 1.76 mM)
pEC50 (Vaccinia virus [2]): 5.21
CC50 [9]: 90 µM
half-life [10]: 3 min
half-life [5]: 15 min
pEC50 (Cowpox virus [11]): 5.85
pEC50 (Cowpox virus [3]): 4.90
pEC50 (Vaccinia virus [12]): 6.00
CC50 [13]: > 100 µM
